We go through 73 sequences from the array DNA melting data of Ke et al. (doi:10.1101/2024.01.08.574731).

The nature of series [1]: melting temperature; fluorescence melt of hairpins on a sequencing array, two-state fit, raised by 9.35 °C to match UV melts. As to conditions: sodium 0.088 M. An outline of the steps:
(§1)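 On a sequenced MiSeq flow cell, library hairpins with annealed Cy3 and quencher oligos were imaged for Cy3 fluorescence in 2.5 °C steps up to 60 °C, in 50 mM Na-HEPES pH 8.0, 25 mM NaCl. Normalisation used pre-quench Cy3 and control constructs. Bootstrapped two-state fits gave melting temperature and folding enthalpy, combined by inverse variance across four replicates and with fitted temperatures raised by 9.35 °C to match UV melts.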

Series [2] is described as follows: folding enthalpy; higher = less favourable; fluorescence melt of hairpins on a sequencing array, two-state fit. To be noted: sodium 0.088 M. An outline of the steps: as §1

Consider GCATCTGGAAACAGATGC (((((((....))))))), for which the Tm in series [1] turned out to be 67.3 °C. Moreover, the folding enthalpy in series [2] is -200 kJ/mol.
Consider GCATGAGCGAAAGCTTGC (((..(((....)))))), for which the Tm in series [1] came out at 45.6 °C. For the same sequence, the folding enthalpy in series [2] was -59.2 kJ/mol.
Consider GCATGATCGAAAGATTGC (((..(((....)))))), for which, in series [1], the Tm was 32.6 °C. The folding enthalpy in series [2] is -83.2 kJ/mol.
Consider GCATGCCCGAAAGGGTGC (((..(((....)))))), for which, in series [1], the Tm is 44.4 °C. Also, the folding enthalpy in series [2] was -59.8 kJ/mol.
Taken in the same sequence, the figures for GCATGCCGAAAGGCCTGC (((.(((....))).))) were 55.9 °C and -132 kJ/mol.
For the sequence GCATGCGAAAGCAATTGC ((((((....)))..))), the Tm in series [1] was found to be 44.1 °C. In series [2], the folding enthalpy was -81.8 kJ/mol.
Taken in the same sequence, the figures for GCATGCGAAAGCACATGC ((((((....)))..))) were 51 °C and -79.5 kJ/mol.
The matching figures for GCATGCGAAAGCACGTGC ((((((....)))..))): 39.8 °C and -80.2 kJ/mol.
The matching figures for GCATGCGAAAGCACTGC ((((((....))).))): 51.3 °C and -93.3 kJ/mol.
Regarding GCATGCGAAAGCACTTGC ((((((....)))..))), the Tm in series [1] turned out to be 37.7 °C. Further, the folding enthalpy in series [2] is -64.3 kJ/mol.
The matching figures for GCATGCGAAAGCAGATGC ((((((....)))..))): 51.4 °C and -103 kJ/mol.
Taken in the same sequence, the figures for GCATGCGAAAGCAGGTGC ((((((....)))..))) were 51.1 °C and -97.2 kJ/mol.
Taken in the same sequence, the figures for GCATGCGAAAGCAGTGC ((((((....))).))) were 54.6 °C and -113 kJ/mol.
Turning to GCATGCGGAAACGCATAC (.(((((....))))).), the Tm in series [1] worked out at 44 °C. Moreover, in series [2], the folding enthalpy was -40.9 kJ/mol.
Taken in the same sequence, the figures for GCATGCTCGAAAGAGTGC (((..(((....)))))) were 34.3 °C and -66.2 kJ/mol.
For the sequence GCATGGACGAAAGTCTGC (((..(((....)))))), the Tm in series [1] was 43 °C. Also, the folding enthalpy in series [2] was -80.1 kJ/mol.
The matching figures for GCATGGCGAAAGCCCTGC (((.(((....))).))): 53 °C and -189 kJ/mol.
Taken in the same sequence, the figures for GCATGGCGAAAGCGAAGC ((.(.((....)).).)) were 35.4 °C and -48.9 kJ/mol.
The matching figures for GCATGGCGAAAGCGTTGC (((..((....))..))): 48 °C and -90 kJ/mol.
For the sequence GCATGGCGAAAGCTAAGC ((.(.((....)).).)), in series [1], the Tm turned out to be 38.4 °C. Moreover, the folding enthalpy in series [2] was -52.8 kJ/mol.
Taken in the same sequence, the figures for GCATGGCGAAAGCTACGC ((.(.((....)).).)) were 35 °C and -68.7 kJ/mol.
The matching figures for GCATGGCGAAAGCTGTGC (((..((....))..))): 59.9 °C and -132 kJ/mol.
Regarding GCATGGGGAAACCCACGC ((.((((....)))).)), the Tm in series [1] was determined as 46.7 °C. The folding enthalpy in series [2] was -99.7 kJ/mol.
For the sequence GCATGGGGAAACCCGTGC (((.(((....))).))), the Tm in series [1] stood at 58.7 °C. The folding enthalpy in series [2] was -199 kJ/mol.
The matching figures for GCATGTCGAAAGACCTGC (((.(((....))).))): 50.6 °C and -156 kJ/mol.
Taken in the same sequence, the figures for GCATGTGGAAACACATGC (((((((....))))))) were 68.5 °C and -155 kJ/mol.
For the sequence GCATGTGGAAACACGTGC (((.(((....))).))), in series [1], the Tm was 55.6 °C. For the same sequence, the folding enthalpy in series [2] was -190 kJ/mol.
As to GCATTAACGAAAGTTTGC (((..(((....)))))), the Tm in series [1] is 33.6 °C. The folding enthalpy in series [2] was -66.8 kJ/mol.
The matching figures for GCATTACCGAAAGGTTGC (((..(((....)))))): 40 °C and -84.3 kJ/mol.
Taken in the same sequence, the figures for GCATTAGGAAACTAGTGC (((.(((....))).))) were 40.9 °C and -120 kJ/mol.
The matching figures for GCATTCCCGAAAGGGTGC (((..(((....)))))): 43.5 °C and -87.4 kJ/mol.
On to GCATTCGAAAGAAATGC ((((((....))).))), for which the Tm in series [1] turned out to be 49 °C. For the same sequence, the folding enthalpy in series [2] was -127 kJ/mol.
On to GCATTCGAAAGAAGGTGC ((((((....)))..))), for which the Tm in series [1] was found to be 36.7 °C. Further, the folding enthalpy in series [2] is -92.8 kJ/mol.
Taken in the same sequence, the figures for GCATTCGAAAGAAGTGC ((((((....))).))) were 40.2 °C and -97.1 kJ/mol.
Taken in the same sequence, the figures for GCATTCGCGAAAGCGTGC (((..(((....)))))) were 41.8 °C and -49.5 kJ/mol.
GCATTGCGAAAGCAGTGC (((.(((....))).))): in series [1], the Tm amounted to 59.8 °C. In addition, the folding enthalpy in series [2] was -205 kJ/mol.
Taken in the same sequence, the figures for GCATTGCGAAAGCTAAGC ((.(.((....)).).)) were 43.7 °C and -61.9 kJ/mol.
Taken in the same sequence, the figures for GCATTGCGAAAGCTACGC ((.(.((....)).).)) were 39.1 °C and -58.4 kJ/mol.
Taken in the same sequence, the figures for GCATTGCGAAAGCTGTGC (((..((....))..))) were 56 °C and -92.8 kJ/mol.
Take GCATTGGCGAAAGCCTGC (((..(((....)))))): in series [1], the Tm came to 44.3 °C. Also, in series [2], the folding enthalpy is -63.3 kJ/mol.
Taken in the same sequence, the figures for GCATTGGGAAACCAACGC ((.((((....)))).)) were 42.2 °C and -123 kJ/mol.
Taken in the same sequence, the figures for GCATTGGGAAACCAATAC (.(((((....))))).) were 32.9 °C and -77.2 kJ/mol.
Turning to GCATTGGGAAACCGATGC ((((.((....)).)))), in series [1], the Tm amounted to 53.3 °C. In series [2], the folding enthalpy was -211 kJ/mol.
The matching figures for GCATTGGGAAACTAGTGC (((.(.(....).).))): 29.8 °C and -81.7 kJ/mol.
The matching figures for GCATTGTCGAAAGACTGC (((..(((....)))))): 37.2 °C and -95.3 kJ/mol.
Taken in the same sequence, the figures for GCATTTACGAAAGTATGC (((..(((....)))))) were 38 °C and -92.9 kJ/mol.
GCATTTCGAAAGAATTGC (((.(((....))).))): in series [1], the Tm is 47.1 °C. Also, the folding enthalpy in series [2] was -141 kJ/mol.
The matching figures for GCATTTGGAAACAAATAC (.(((((....))))).): 29.3 °C and -74.9 kJ/mol.
The matching figures for GCCAAACCGAAAGGTGGC (((..(((....)))))): 55.4 °C and -134 kJ/mol.
The matching figures for GCCAAACGAAAGTTGGGC (((.(((....))).))): 61.4 °C and -156 kJ/mol.
As to GCCAAAGAAATTTGGC ((((((....)))))), in series [1], the Tm stood at 54 °C. Moreover, the folding enthalpy in series [2] is -145 kJ/mol.
In the case of GCCAAAGGAAACCTTGGC (((((.(....).))))), the Tm in series [1] was determined as 48.1 °C. Moreover, the folding enthalpy in series [2] was -121 kJ/mol.
Taken in the same sequence, the figures for GCCAACGAAAGTTACGGC ((((((....)))..))) were 41.3 °C and -109 kJ/mol.
The matching figures for GCCAACGAAAGTTAGGC ((((((....))).))): 52.8 °C and -121 kJ/mol.
The matching figures for GCCAACGAAAGTTCTGGC ((((((....)))..))): 38 °C and -104 kJ/mol.
Regarding GCCAACGAAAGTTGGGC ((((((....))).))), the Tm in series [1] worked out at 65.7 °C. The folding enthalpy in series [2] is -59.5 kJ/mol.
Taken in the same sequence, the figures for GCCAACGAAAGTTTTGGC ((((((....)))..))) were 44.6 °C and -96.9 kJ/mol.
Taken in the same sequence, the figures for GCCAACGGAAACACTGGC ((((..(....)..)))) were 29.1 °C and -58.4 kJ/mol.
Consider GCCAACGGAAACATTGGC (((((.(....).))))), for which the Tm in series [1] was 44.1 °C. In addition, the folding enthalpy in series [2] was -134 kJ/mol.
The matching figures for GCCAACTCGAAAGAGGGC (((..(((....)))))): 47.3 °C and -84.5 kJ/mol.
The matching figures for GCCAAGGGAAACTTTGGC (((((.(....).))))): 48.6 °C and -126 kJ/mol.
With GCCAATACGAAAGTAGGC (((..(((....)))))), in series [1], the Tm was found to be 44.2 °C. Also, the folding enthalpy in series [2] was -107 kJ/mol.
In the case of GCCAATCGAAAGATCGGC (((.(((....))).))), in series [1], the Tm stood at 49.8 °C. In addition, in series [2], the folding enthalpy is -149 kJ/mol.
On to GCCAATCGAAAGATGGGC (((.(((....))).))), for which, in series [1], the Tm was determined as 55.1 °C. Also, the folding enthalpy in series [2] is -165 kJ/mol.
The matching figures for GCCAATGCGAAAGCAGGC (((..(((....)))))): 53 °C and -90.8 kJ/mol.
In the case of GCCACATCGAAAGATGGC (((..(((....)))))), in series [1], the Tm stood at 45.5 °C. Further, the folding enthalpy in series [2] is -63.8 kJ/mol.
Taken in the same sequence, the figures for GCCACCGGAAACGATGGC ((((.((....)).)))) were 52.6 °C and -184 kJ/mol.
Taken in the same sequence, the figures for GCCACCTCGAAAGAGGGC (((..(((....)))))) were 44.5 °C and -40.1 kJ/mol.
The matching figures for GCCACGCGAAAGCATCGC ((.(.((....)).).)): 24 °C and -31.3 kJ/mol.
As to GCCACGCGAAAGCCAGGC (((..((....))..))), in series [1], the Tm is 50.2 °C. Also, in series [2], the folding enthalpy is -94.9 kJ/mol.
The matching figures for GCCACGCGAAAGCCTAGC ((.(.((....)).).)): 14.4 °C and -27.3 kJ/mol.
Consider GCCACGCGAAAGCGAAGC ((..(((....)))..)), for which the Tm in series [1] is 43.4 °C. Moreover, in series [2], the folding enthalpy is -46.9 kJ/mol.
With GCCACGCGAAAGCGTTGC ((.((((....)))).)), the Tm in series [1] came out at 57.6 °C. Moreover, the folding enthalpy in series [2] is -84.5 kJ/mol.
